# KCNQ1 inh: human KCNQ1 channel inhibition. CHO-K1 KCNQ1, FluxOR thallium flux fluorescence; active compounds read high. 1.3% of 310,000 active. B-score at 10 µM;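 active means compounds whose thallium flux B-score, printed positive for inhibition, exceeds three library SD while starting fluorescence stays within three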;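 further: channel opened by potassium depolarization with thallium stimulus after 20 min compound exposure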
# KCNK3 inh: human KCNK3 channel inhibition, primary screen; AID 602410; 0.84% of 340,000 active; B-score at 10 µM; CHO-KCNK3 thallium flux, FluxOR fluorescence; active compounds read low; O14649;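 active means B-score under library mean minus 4 SD, starting fluorescence ratio at most library mean plus 5 SD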;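 further: more negative B-score means stronger inhibition of thallium flux through KCNK3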
# KCNQ1 act: human KCNQ1 channel potentiation or activation; P51787; CHO-K1 KCNQ1, thallium flux FluxOR fluorescence; active compounds read high; B-score at 10 µM; 0.35% of 310,000 active; AID 2648;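 active means fluorescence ratio B-score, a plate-corrected score, at least three library SD, with initial intensity B-score within 5 SD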
#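 assay system = CHO-K1 cells stably expressing KCNQ1 | medium = assay buffer, equal DMSO in all wells | timing = 37 °C overnight plating, 90-min dark dye load, 20-min compound pretreatment | measured by = kinetic FluxOR thallium fluorescence, 10-s 1-Hz baseline, 110-s post-stimulus read | measure = fluorescence change relative to baseline, converted to B score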
# KCNK9 inh: human KCNK9 channel inhibition | 1.2% of 310,000 active | HEK293 KCNK9, FluxOR thallium flux fluorescence; active compounds read low | B-score at 10 µM | Q9NPC2;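 active means ratio B-score over 3 SD below the library mean, with starting fluorescence within 5 SD of its mean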;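 further: negative B-score means less thallium flux so channel inhibition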
# hERG rescue: hERG (human) protection from proarrhythmic block; activation (rescue from dofetilide block), less the hit threshold, % at 10 µM; CHO-hERG, FluxOR thallium flux, dofetilide IC70 present; 0.51% of 310,000 active;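 active means activation above the mean of controls blocked by dofetilide plus 5 SD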;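 further: thallium influx through hERG after potassium depolarization seen as dye fluorescence rise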
# Target sequence (Q12809 whole entry, looked up): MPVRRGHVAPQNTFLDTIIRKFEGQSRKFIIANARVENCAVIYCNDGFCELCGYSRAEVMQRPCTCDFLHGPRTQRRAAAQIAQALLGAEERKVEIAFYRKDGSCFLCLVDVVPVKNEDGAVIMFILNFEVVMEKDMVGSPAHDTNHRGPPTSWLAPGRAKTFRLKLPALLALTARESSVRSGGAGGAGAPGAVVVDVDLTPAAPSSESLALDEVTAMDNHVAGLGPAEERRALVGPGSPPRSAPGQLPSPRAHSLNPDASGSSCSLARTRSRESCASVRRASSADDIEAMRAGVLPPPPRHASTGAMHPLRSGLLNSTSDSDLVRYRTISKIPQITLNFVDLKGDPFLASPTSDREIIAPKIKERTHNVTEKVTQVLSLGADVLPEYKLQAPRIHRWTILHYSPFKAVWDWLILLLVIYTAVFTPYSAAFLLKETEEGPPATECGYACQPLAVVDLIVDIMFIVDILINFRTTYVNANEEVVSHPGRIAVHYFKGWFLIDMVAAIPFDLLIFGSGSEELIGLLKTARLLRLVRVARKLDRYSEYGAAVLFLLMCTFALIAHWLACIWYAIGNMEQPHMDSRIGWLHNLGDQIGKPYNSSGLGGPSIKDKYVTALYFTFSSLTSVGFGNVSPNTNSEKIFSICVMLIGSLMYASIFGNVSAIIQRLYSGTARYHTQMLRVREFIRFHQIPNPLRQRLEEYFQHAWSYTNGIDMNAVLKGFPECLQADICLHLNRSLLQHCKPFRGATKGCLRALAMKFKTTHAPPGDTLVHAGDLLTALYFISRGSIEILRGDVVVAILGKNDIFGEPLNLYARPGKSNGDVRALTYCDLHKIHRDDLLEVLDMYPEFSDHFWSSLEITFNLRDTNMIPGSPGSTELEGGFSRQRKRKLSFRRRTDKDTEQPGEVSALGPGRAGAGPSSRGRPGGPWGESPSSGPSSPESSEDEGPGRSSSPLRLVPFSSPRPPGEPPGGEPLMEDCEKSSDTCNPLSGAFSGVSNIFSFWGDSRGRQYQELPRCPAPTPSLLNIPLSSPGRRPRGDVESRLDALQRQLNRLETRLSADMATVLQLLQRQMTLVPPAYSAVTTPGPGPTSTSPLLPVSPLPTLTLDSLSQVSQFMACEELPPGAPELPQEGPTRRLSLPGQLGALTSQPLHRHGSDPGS
# KCNK3 inh conf: confirmation of human KCNK3 two-pore domain potassium channel inhibitors. 99% of 2,400 active. CHO-KCNK3 thallium flux, FluxOR fluorescence; 0% buffer, 100% carvedilol maximal block. ratio percent of control, % at 10 µM. shares compounds with KCNK3 inh. AID 651638;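 active means ratio percent of control, averaged over triplicates, above buffer control mean plus 5 SD, cut at about 64% in these data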;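 further: ratio is the fluorescence rise from min to max over baseline after thallium stimulus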
# KCNK3 noninduced: counter-screen for KCNK3 inhibitors: effect in non-induced cells | non-induced KCNK3 parental cells, FluxOR thallium flux; active compounds read low | shares compounds with KCNK3 inh | AID 651747 | 40% of 2,400 active | thallium flux ratio (lower = more inhibition) at 10 µM;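 active means thallium flux ratio, averaged over three wells, more than 5 SD below the buffer control mean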;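 further: host cells are CHO cells without KCNK3 induction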
# Numbers stand for hits; - = inactive; . = not tested or not shown. Most compounds without a hit are left out; they make up all but 3.1% or so of the library.
SMILES,KCNQ1 inh,KCNK3 inh,KCNQ1 act,KCNK9 inh,hERG rescue,KCNK3 inh conf,KCNK3 noninduced
O=C(Nc1ccc(CN2CCOCC2)cc1)c1ccc(-c2ccc(Cl)cc2Cl)o1,-,-9.7,-,-,-,103,-
Cc1cccc(N2CC(C(=O)Nc3ccccc3N3CCOCC3)CC2=O)c1C (stereo not given),.,-,.,.,.,.,.
CCc1ccc(N2CC(C(=O)N/N=C/c3cc([N+](=O)[O-])ccc3O)CC2=O)cc1 (stereo not given),-,-9.1,-,-,-,91,-
CC1=C(C(=O)OC(C)C)C(c2cn(-c3ccccc3)nc2-c2cccs2)NC(=O)N1 (stereo not given),-,-9.5,-,-,-,87,-
CC(C)c1ccccc1-n1c(SCC(=O)c2ccc3c(c2)NC(=O)CO3)nc2ccccc2c1=O,6,-10.6,-,-7.4,-,115.0,0.149
COC(=O)C1=C(\O)CCCC/C=C\1C(=O)O,.,-,.,.,.,.,.
CCC(C)C(NC(=O)[C@@H](NC(=O)c1ccccc1F)C(C)C)C(=O)OC (stereo not given in full),-,-,-,-,-,.,.
COc1ccc(/C=C/C(=O)C(C)(C)C)cc1OC,-,-,-,-,-,.,.
COc1cc(/C=C2/C(=O)N(c3ccc(C(=O)O)cc3)N=C2C)cc(OC)c1O,-,-,-,-,-,.,.
COc1ccc(CNCC(O)(c2ccc(Cl)cc2)c2ccc(Cl)cc2)cc1,-,-9.26,-,-,-,131.3,-
CCc1nonc1NC(=O)COc1cc(C)c(Cl)c(C)c1,-,-,-,-,-,.,.
C=CCn1c(SCc2csc(C)n2)nc2sc3c(c2c1=O)CCCC3,-,-8.9,-,-,-,122,0.14
CCC(C)C(NC(=O)c1ccccc1NC(=O)c1ccco1)C(=O)NNC(=O)c1ccncc1 (stereo not given),-,-,-,-,-,.,.
CC1=C(C(=O)Nc2cccc(C(=O)NC(C)c3ccccc3)c2)SCCO1 (stereo not given),-,-8.9,-,-,-,76,-
C/C(=N\OCc1nc2ccccc2c(=O)n1/N=C/c1cc([N+](=O)[O-])ccc1O)c1ccccc1,6,-9.1,-,-,-,95,0.12
CCOC(=O)c1sc2nc(C)nc(NCc3ccc(Cl)cc3)c2c1C,-,-10.6,-,-,-,121.3,0.133
CCOC(=O)c1c(C)[nH]c(C)c1C(=O)COC(=O)CSc1ccc(C)cc1,.,-,.,.,.,.,.
NS(=O)(=O)c1ccc(CCNC(=O)CSc2ccc([N+](=O)[O-])cc2)cc1,-,-,-,-,-,.,.
CCCCSc1nc2c(c(C(F)(F)F)c1C#N)CCC2,-,-9.12,-,-,-,119.0,0.146
CC(OC(=O)C1CC1)C(=O)Nc1ncc(Cl)cc1Cl (stereo not given),.,-,.,.,.,.,.
CN(C)c1oc(-c2ccccc2Cl)nc1C#N,-,-,-,-,-,.,.
O=c1[nH]c([N+](=O)[O-])nn1C(c1ccccc1)c1ccccc1,-,-10.1,-,-,-,-,-
Cc1ccc(-c2cc(C(=O)N3CCCCC3)c3ccccc3n2)cc1C,-,-8.91,-,-,-,84.7,0.154
CCCN1C(=O)/C(=C/c2ccc(C)s2)SC1=Nc1ccc(OC)cc1,-,-9,-,-,-,114,-
CCC(=O)c1ccc(OCC(=O)OCC(=O)c2cc(C)n(CC3CCCO3)c2C)cc1 (stereo not given),-,-,-,-,-,.,.
SMILES,KCNQ1 inh,KCNK3 inh,KCNQ1 act,KCNK9 inh,hERG rescue,KCNK3 inh conf,KCNK3 noninduced
Cc1ccc(C(=O)NCC(=O)Nc2ccc(S(=O)(=O)Nc3cc(C)nc(C)n3)cc2)cc1,.,-,.,.,.,.,.
Nc1c(N(CCC2=CCCCC2)C(=O)c2ccccc2F)c(=O)[nH]c(=O)n1Cc1ccccc1,.,-,.,.,.,.,.
COc1cccc(CN2CCSCC2)c1OC,-,-,-,-,-,.,.
CCC(C)Oc1cccc(C(=O)Nc2ccccc2N2CCOCC2)c1 (stereo not given),-,-9.82,-,-,-,125.0,0.149
Cc1nc2nc(-c3ccc(Cl)cc3)cn2nc1C,-,-,-,-,-,.,.
O=C(Nc1ccccc1N1CCOCC1)c1cccc(Oc2ccccc2)c1,-,-9.59,-,-,-,96.3,-
COc1ccc(C2C(C#N)=C(N)Oc3cc(O)ccc32)cc1Cl (stereo not given),6,-9,-,-,-,110,0.15
CCSC(C)CC1C/C(=N/O)c2c(CC)noc2C1 (stereo not given),-,-,-,-,-,.,.
CCn1nnc(NC(=O)COc2ccc(C3CCCCC3)cc2)n1,-,-9.65,-,-,-,94.3,0.16
NC(=O)CC(NC(=O)c1ccccc1)c1ccc(N2CCC(N3CCCC3)CC2)c([N+](=O)[O-])c1 (stereo not given),-,-,-,-,-,.,.
Cc1ccc(C(=O)N2CCCC(N3CCN(c4ccccc4C)CC3)C2)c(=O)[nH]1 (stereo not given),-,-,-,-,-,.,.
O=C(c1cc(-c2ccccc2)nc2ccccc12)N1CCCC1,-,-,-,-,-,.,.
C=CCN(c1nc(C)cc(OC)n1)S(=O)(=O)c1ccccc1,-,-9.23,-,-,-,107.0,-
CN(C)c1cccc(C(=O)OCc2cc(=O)oc3cc(O)ccc23)c1,-,-9,-,-,-,113,-
O=C(O)C(Oc1ccc2cc(-c3ccc(Cl)cc3)c(=O)oc2c1)c1ccccc1 (stereo not given),-,-,-,-,-,.,.
CCOC(=O)N1CCC2(CC1)CC(=O)c1c(ccc3oc(C(=O)O)c(C)c13)O2,-,-15,-,-,-,-,-
Cc1ccccc1N1CCN(S(=O)(=O)c2ccccc2)CC1,-,-,-,-,-,.,.
CCOC(=O)N1CCN(c2c(NC3CCN(Cc4ccccc4)CC3)c(=O)c2=O)CC1,-,-,-,-,-,.,.
O=C(O)CSc1ccc2ccccc2n1,-,-,-,-,-,.,.
O=C(O)CC1(CC(=O)Nc2ccc3sccc3c2)CCCCC1,-,-,-,-,-,.,.
CC1=CC(C)(C)N2C(=O)C3(C(C#N)=C(N)Oc4cc(O)ccc43)c3c(C)c(C)cc1c32 (stereo not given),-,-8.91,-,-,-,81.0,0.16
O=C(O)c1ccc(N=Nc2c(O)[nH]c3ccccc23)cc1,-,-,-,-,-,.,.
Cc1nc(N)sc1C(=O)NN,-,-,-,-,-,.,.
O=C(Nc1cccc2cccnc12)c1ccc(Cl)cc1,-,-8.89,-,-,-,103.3,-
CC1=C(C(=O)Nc2cccc(C(=O)NC3CCCC(C)C3C)c2)SCCO1 (stereo not given),-,-9.3,-,-,-,97,-
CCn1c2c(c(=N)c3c1CCC3)CCCC2,-,-,-,-,-,.,.
COc1ccc(-c2[nH]ncc2N=Nc2ccccc2)cc1,-,-9.2,-,-,-,88,-

# High-throughput results (PubChem)
